Activity calls are given as the source filed them. No cut-off for these calls is given here. Square brackets hold non-standard residues; d marks the D form. Peptide text beside a SMILES is read from it. * marks the point of attachment. ξ: configuration not given here. Dnp = O=[N+]([O-])c1ccc(*)c([N+](=O)[O-])c1; ξDab = NCCC(N)C(=O)O
How the values were obtained:
[1] = target: T1, Botulinum neurotoxin type E (Clostridium botulinum, UniProt Q00496); assay: (§1) Inhibition of Clostridium botulinum BoNT/E light chain using GFP-tagged VAMP2/SNAP-25 (Ala128 to Gly206 residues) as substrate after 15 mins by GFP based micro plate reader method
T1 sequence (Q00496 whole entry): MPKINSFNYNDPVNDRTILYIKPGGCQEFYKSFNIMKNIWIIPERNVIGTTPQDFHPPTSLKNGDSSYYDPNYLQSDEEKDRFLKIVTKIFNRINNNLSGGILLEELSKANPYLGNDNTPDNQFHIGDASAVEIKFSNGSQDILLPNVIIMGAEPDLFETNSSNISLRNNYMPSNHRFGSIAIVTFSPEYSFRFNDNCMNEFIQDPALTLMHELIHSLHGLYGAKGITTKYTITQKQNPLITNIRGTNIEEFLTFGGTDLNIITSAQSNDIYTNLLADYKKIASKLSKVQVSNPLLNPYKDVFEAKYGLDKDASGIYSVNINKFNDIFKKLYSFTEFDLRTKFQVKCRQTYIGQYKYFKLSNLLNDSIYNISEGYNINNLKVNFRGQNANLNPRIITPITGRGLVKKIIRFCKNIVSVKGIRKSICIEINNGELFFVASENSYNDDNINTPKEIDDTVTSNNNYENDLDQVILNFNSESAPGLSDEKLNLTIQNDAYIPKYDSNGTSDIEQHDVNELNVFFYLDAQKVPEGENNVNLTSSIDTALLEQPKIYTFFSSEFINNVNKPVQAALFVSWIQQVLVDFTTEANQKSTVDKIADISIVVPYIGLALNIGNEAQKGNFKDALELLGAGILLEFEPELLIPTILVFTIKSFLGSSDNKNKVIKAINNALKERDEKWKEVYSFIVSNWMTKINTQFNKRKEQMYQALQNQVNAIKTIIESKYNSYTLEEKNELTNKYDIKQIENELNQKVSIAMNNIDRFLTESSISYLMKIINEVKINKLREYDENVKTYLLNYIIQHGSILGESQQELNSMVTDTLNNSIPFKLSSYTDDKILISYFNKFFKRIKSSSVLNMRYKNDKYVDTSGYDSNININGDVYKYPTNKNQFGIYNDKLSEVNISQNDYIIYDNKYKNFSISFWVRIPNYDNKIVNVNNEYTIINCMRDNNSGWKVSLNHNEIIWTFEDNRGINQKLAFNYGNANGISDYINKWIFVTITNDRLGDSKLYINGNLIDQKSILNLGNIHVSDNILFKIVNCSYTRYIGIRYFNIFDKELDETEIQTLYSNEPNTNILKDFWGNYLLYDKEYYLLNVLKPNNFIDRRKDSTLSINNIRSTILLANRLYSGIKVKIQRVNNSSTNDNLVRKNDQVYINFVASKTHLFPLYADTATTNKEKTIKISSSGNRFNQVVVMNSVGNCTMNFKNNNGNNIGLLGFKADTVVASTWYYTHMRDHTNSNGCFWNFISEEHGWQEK
How it was run: (§2)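 Recombinant BoNT/E light chain (25 nM) in 20 mM Hepes pH 7.4 with 2 mM DTT, preincubated 15 min with compound, then added to streptavidin plates carrying an immobilised biotinylated AviTag–VAMP2/SNAP-25–GFP substrate. GFP release was followed at 37°C (ex 460/em 506 nm). Triplicates over a range of concentrations; IC50 came from a sigmoid fit with Hill slope fixed at 1. The ratio uses the reference inhibitor run under the same conditions.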

[2] = target: T2, Botulinum neurotoxin type E (Clostridium botulinum) (UniProt Q00496); assay: as §1; how it was run: as §2
T2 sequence (whole entry): T1 sequence (Q00496 whole entry)

[3] = target: T2, Botulinum neurotoxin type E (Clostridium botulinum); assay: Inhibition of Clostridium botulinum BoNT/E light chain-mediated SNAP-25 cleavage assessed as reduction in residual activity using SNAP-Etide as substrate at 100 uM after 15 mins by micro plate reader method
How it was run: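 Compound was preincubated 15 min with 2.5 nM BoNT/E light chain in 20 mM Hepes pH 7.4 with 2 mM DTT (final DMSO ≤1%). Reaction was started with 10 µM SNAP-Etide at 37°C and read as fluorescence (ex 320/em 420 nm). Percent inhibition = [1 − (test initial velocity ÷ mean initial velocity of two DMSO controls)] × 100.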

[4] = target: T3, Botulinum neurotoxin type A (Clostridium botulinum, UniProt P0DPI0); assay: Inhibition of protease activity of Clostridium botulinum BoNT/A using N(K)-acetyl)-SNKTRIDEANQRATKML-carboxamide as substrate
T3 sequence (P0DPI0 2-448 limits assumed): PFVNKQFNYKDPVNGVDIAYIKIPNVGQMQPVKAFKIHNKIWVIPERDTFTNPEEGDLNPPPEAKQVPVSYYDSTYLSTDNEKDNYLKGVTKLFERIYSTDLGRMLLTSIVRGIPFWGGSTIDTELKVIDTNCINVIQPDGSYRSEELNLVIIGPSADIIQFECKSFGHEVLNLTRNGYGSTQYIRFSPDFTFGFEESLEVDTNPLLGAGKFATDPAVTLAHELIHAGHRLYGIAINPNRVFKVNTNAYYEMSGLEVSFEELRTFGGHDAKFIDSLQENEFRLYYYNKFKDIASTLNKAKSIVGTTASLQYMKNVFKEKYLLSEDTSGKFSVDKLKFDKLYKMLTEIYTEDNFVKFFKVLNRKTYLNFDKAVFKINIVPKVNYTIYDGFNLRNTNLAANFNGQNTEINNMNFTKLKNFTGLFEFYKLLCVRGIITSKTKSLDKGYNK

[5] = target: T3, Botulinum neurotoxin type A; assay: Inhibition of Clostridium botulinum BoNT/A light chain
[6] = target: T2, Botulinum neurotoxin type E (Clostridium botulinum); assay: Inhibition of Clostridium botulinum BoNT/E light chain using GFP-tagged VAMP2/SNAP-25 (Ala128 to Gly206 residues) as substrate at 100 uM after 15 mins by GFP based micro plate reader method
How it was run: (§3)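 Immobilised biotinylated AviTag–VAMP2/SNAP-25(Ala128–Gly206)–GFP substrate on streptavidin plates. BoNT/E light chain (25 nM) in 20 mM Hepes pH 7.4 with 2 mM DTT was preincubated 15 min with compound before addition to the wells. Liberated GFP was read at 37°C (ex 460/em 506 nm). Percent inhibition at a single concentration, run in triplicate.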

[7] = target: T2, Botulinum neurotoxin type E (Clostridium botulinum); assay: Inhibition of Clostridium botulinum BoNT/E light chain using GFP-tagged VAMP2/SNAP-25 (Ala128 to Gly206 residues) as substrate at 25 uM after 15 mins by GFP based micro plate reader method; how it was run: as §3
[8] = target: T2, Botulinum neurotoxin type E (Clostridium botulinum); assay: Inhibition of Clostridium botulinum BoNT/E light chain using GFP-tagged VAMP2/SNAP-25 (Ala128 to Gly206 residues) as substrate at 12.5 uM after 15 mins by GFP based micro plate reader method; how it was run: as §3
[9] = target: T3, Botulinum neurotoxin type A; assay: Inhibition of protease activity of Clostridium botulinum BoNT/A using SNAP-25 as substrate by FRET analysis
[10] = target: T2, Botulinum neurotoxin type E (Clostridium botulinum); assay: Potency index, ratio of IC50 for NSC-77053 to IC50 for test compound for inhibition of Clostridium botulinum BoNT/E light chain using GFP-tagged VAMP2/SNAP-25 (Ala128 to Gly206 residues) as substrate after 15 mins by GFP based micro plate reader method; how it was run: as §2

Compound | inhibition [2] | inhibition [3] | other results
CC[C@H](C)[C@H](NS(=O)(=O)c1ccc2oc(=O)n(C)c2c1)C(=O)Nc1cccc(C)c1C |  |  | IC50 [1]: 16 µM
O=C(O)c1ccccc1C(=O)c1ccc2c(c1)Cc1ccccc1-2 |  |  | IC50 [1]: 48.5 µM
CCOc1ccc(OCC)c(NC(=O)CSc2cc(N3CCC(C(=O)NC4CC4)CC3)ncn2)c1 | inactive | 25% | 
CC(=O)c1cccc(NC(=O)CSc2nnc(SCC(=O)Nc3cccc(C(C)=O)c3)s2)c1 | inactive | 31% | 
CC(=O)N/C(=C\c1c[nH]c2ccccc12)C(=O)N[C@@H](Cc1c[nH]c2ccccc12)C(=O)O (stereo in doubt) | inactive | 52% | 
Cc1ccc(NC(=O)N2CC(=O)N(CC(=O)NC[C@H]3CCCO3)c3ccccc32)cc1 | inactive | 33% | 
H-CRATKML-OH |  |  | Ki [4]: 2 µM
N=C(N)NCCC[C@H](NC(=O)[C@@H](N)CCCNC(=N)N)C(=O)NCC(=O)N[C@@H](Cc1ccccc1)C(=O)O (H-RRGF-OH) |  |  | IC50 [5]: 0.9 µM
CSCC[C@H](NC(=O)C(CCN)NC(=O)[C@@H](NC(=O)[C@H](Cc1c[nH]c2ccccc12)NC(=O)[C@H](CCCNC(=N)N)NC(=O)C(N)CCNc1ccc([N+](=O)[O-])cc1[N+](=O)[O-])[C@@H](C)O)C(=O)N[C@@H](CC(C)C)C(=O)O (stereo partly specified) (H-[ξDab](Dnp)RWT[ξDab]ML-OH) |  |  | Ki [4]: 0.041 µM
COc1ccc(N(CC(=O)Nc2ccc(F)c(Cl)c2)S(=O)(=O)c2c(C)[nH]c(=O)[nH]c2=O)cc1 | inactive | 41% | 
COc1ccc(CNC(=O)C(=O)N[C@@H](C)[C@H](c2cccs2)N2CCN(Cc3ccccc3)CC2)cc1 | inactive | 47% | 
CCOc1ccc(NC(=O)CSc2nccn2-c2cccc(C(=O)Nc3ccccc3)c2)cc1 | inactive | 40% | 
Cc1cccc(NC(=O)[C@H](CC(C)C)NS(=O)(=O)c2ccc3oc(=O)n(C)c3c2)c1C |  |  | inhibition [6]: 77.5%; inhibition [7]: 62.5%; inhibition [8]: 52%
O=C(/C=C/c1ccc(Cl)cc1)NO |  |  | IC50 [9]: 15 µM
Cc1cc(C)cc(N(CC(=O)Nc2ccc(C(F)(F)F)cc2)S(=O)(=O)c2c(C)nc(O)nc2O)c1 | inactive | 42% | 
Cc1cccc(NC(=O)[C@@H](CC(C)C)NS(=O)(=O)c2ccc3oc(=O)n(C)c3c2)c1C |  | 71% | inhibition [6]: 84%; inhibition [7]: 58%; IC50 [1]: 14.2 µM; inhibition [8]: 46.5%; Ratio IC50 [10]: 3

Source: ChEMBL document CHEMBL4431362, “Identification of small molecule inhibitors of botulinum neurotoxin serotype E via footprint similarity” (Bioorg Med Chem, 2016)
